The source of these data is ChEMBL document CHEMBL1121867, “Inhibition of separated forms of cyclic nucleotide phosphodiesterase from pig coronary arteries by 1,3-disubstituted and 1,3,8-trisubstituted xanthines” (J Med Chem, 1981).

For assay [1], the species on record is Sus scrofa. Put plainly: Inhibition of Peak II phosphodiesterase from pig coronary arteries at 100 uM.
Assay [2] can be described thus: Inhibition of Peak I phosphodiesterase from pig coronary arteries. As to conditions: read-out: I50. More on the design: species or system Sus scrofa. The method, boiled down: (§1)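 Separated peak I and peak II phosphodiesterase forms prepared from pig coronary arteries. Hydrolysis of 1 µM cyclic nucleotide substrate was measured at 30 °C for 30 min, with enzyme diluted to give 10-20% hydrolysis without inhibitor. Compounds were added from 30% Me2SO, giving 3% Me2SO final in all tubes, including controls and blanks. I50 was read from concentration-inhibition curves over 10^-7 to 10^-4 M, or to 10^-3 M if soluble.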

Assay [3] is filed under the species Sus scrofa. The assay is described as follows: Inhibition of pig coronary artery phosphodiesterase peak I cGMP specific and calmodulin sensitive at 100 uM.
A short description of assay [4]: Inhibition of pig coronary artery cAMP-specific phosphodiesterase. Also on record: species or system Sus scrofa. As to conditions: read-out: I50. The method, boiled down:
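Separated peak I and peak II phosphodiesterase forms prepared from pig coronary arteries. Compounds were added from 30% Me2SO, giving 3% Me2SO final in all tubes, including controls and blanks. I50 was read from concentration-inhibition curves over 10^-7 to 10^-4 M, or to 10^-3 M if soluble.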

Assay [5] is filed under the species Sus scrofa. Put plainly: Inhibition of pig coronary artery phosphodiesterase peak II cyclic AMP specific at 100 uM.
Assay [6] is filed under the species Sus scrofa. Put plainly: Inhibition of pig coronary artery phosphodiesterase peak I cGMP specific and calmodulin sensitive. To be noted: concentration not given here. In a few lines: as §1

The term inhibition denotes the percentage by which the read-out fell short of the control. A high value points to a strong effect.

For `CC(C)Cn1c(=O)n(C)c(=O)c2[nH]c(CCC(=O)O)nc21`, in assay [1], the inhibition stood at 12%. For the same compound, the IC50 in assay [2] amounted to 45 µM.
On to `Cn1c(=O)c2nc[nH]c2n(C)c1=O` [THEOPHYLLINE], for which the IC50 in assay [2] is 100 µM.
As to `Cn1c(=O)c2nc[nH]c2n(CCO)c1=O`, the inhibition in assay [3] stood at 30%; in assay [1] it was 23%.
Take `C=C(C)Cn1c(=O)n(CCC(C)C)c(=O)c2nc[nH]c21`: the inhibition in assay [3] was found to be 38%; in assay [1], 42%.
As for `COC(=O)Cn1c(=O)c2nc[nH]c2n(CC(C)C)c1=O`, the inhibition in assay [3] was 26%; in assay [1] it was 40%.
In assay [1], `CC(C)Cn1c(=O)n(C)c(=O)c2[nH]c(CCl)nc21` yielded an inhibition of 28%. The IC50 in assay [2] stood at 8.9 µM.
Regarding `CC(=O)OCCn1c(=O)n(C)c(=O)c2nc[nH]c21`, the inhibition was determined as 43% in assay [3] and 27% in assay [1].
For the compound `CNc1nc2c(=O)n(C)c(=O)n(CC(C)C)c2[nH]1`, the inhibition in assay [1] turned out to be 39%. Besides, in assay [2], the IC50 is 1.2 µM.
For the compound `CC(C)Cn1c(=O)n(C)c(=O)c2[nH]c(CO)nc21`, the IC50 was found to be 283 µM in assay [4] and 9.4 µM in assay [2].
The compound `CC(C)Cn1c(=O)n(C)c(=O)c2[nH]c(N(C)C)nc21` gave an inhibition in assay [1] of 33%. In assay [2], the IC50 is 1.6 µM.
On to `CC(C)Cn1c(=O)n(C)c(=O)c2[nH]nnc21`, for which the results for the inhibition in assay [3] and in assay [5] were 35% and 1%, respectively.
As for `CC(C)CCn1c(=O)c2[nH]cnc2n(CC(C)C)c1=O`, the figures for the IC50 in assay [4] and in assay [2] were 17 µM and 86 µM, respectively.
The compound `CC(C)Cn1c(=O)n(C)c(=O)c2[nH]c(CCCO)nc21` displayed an inhibition in assay [1] of 29%. In addition, in assay [2], the IC50 was determined as 11 µM.
For `C=C(C)Cn1c(=O)n(C)c(=O)c2nc[nH]c21`, the results for the IC50 in assay [4] and in assay [2] were 36 µM and 10 µM, respectively.
In the case of `CC(C)=CCc1nc2c([nH]1)c(=O)n(C)c(=O)n2CC(C)C`, in assay [1], the inhibition was 21%. In assay [2], the IC50 was 6.3 µM.
For `COC(=O)CCc1nc2c(=O)n(C)c(=O)n(CC(C)C)c2[nH]1`, in that order: 30% and 9.8 µM.
For the compound `C=CCn1c(=O)n(C)c(=O)c2nc[nH]c21`, the IC50 stood at 52 µM in assay [4] and 25 µM in assay [2].
In the case of `CC(C)Cn1c(=O)n(CC(=O)O)c(=O)c2[nH]cnc21`, the inhibition in assay [6] is 2.4%; in assay [1] it was 1.9%.
`COCc1nc2c([nH]1)c(=O)n(C)c(=O)n2CC(C)C`: the figures for the IC50 in assay [4] and in assay [2] were 212 µM and 5.2 µM, respectively.
